# The entries come from a sample that favours hits as a whole.
# p-CIP stab down: p/CIP-EGFP fusion destabilizers, primary screen, fluorescence, F442A cells. Q05BA5. 0.01% of 290,000 active. decrease of EGFP signal, % at 10 µM. 16 h;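 active = EGFP signal decrease of at least 30% at 10 µM or well 3 SD below plate mean, unless failing retest; inactive = the rest, including hits failing retest or dose response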
# CHOP inhibitor: inhibitors of CHOP promoter induction, primary screen, cell-based, unfolded protein response, luciferase reporter. CHO-K1 CHOP-promoter luciferase, tunicamycin-induced, 15-18 h. inhibition, % at 10 µM. 3.8% of 220,000 active. AID 2732, 2010;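 active = compounds that reduced the stress-induced luciferase reporter signal by more than about 70% of percent inhibition, limit read from the data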;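 also: 0% = tunicamycin plus vehicle and 100% = wells without tunicamycin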
# UPR XBP1 act: activators of adaptive XBP1 UPR arm, primary screen, cell-based, CHO-XBP1 luciferase reporter, luminescence, uHTS. 0.33% of 330,000 active. IRE1-XBP1 UPR activation; percent of tunicamycin response, DMSO as zero. AID 463104, 2010. activation, % at 20 µM;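 active = versus positive control, 20 µM dose yields 30% or more activation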;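 also: 100% = tunicamycin at 10 µg/mL and 0% = DMSO only wells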
#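 incubation = overnight seeding at 37 °C, 6 h compound treatment at 37 °C | assay system = CHO-XBP1 cells stably carrying IRE1-XBP1-driven luciferase reporter | input = 1000 cells per well | detection = luciferase luminescence | dosing = single point, 20 µM final compound, 1% DMSO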
# UPR CHOP act: activators of apoptotic CHOP UPR arm, primary screen, cell-based, CHO-CHOP luciferase reporter, luminescence, uHTS; UPR activation; percent of tunicamycin response over DMSO baseline; activation, % at 10 µM; 0.34% of 330,000 active;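 active = at 10 µM dose, activation of 40% or more, normalized to positive control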;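 also: 100% = tunicamycin at 10 µg/mL and 0% = DMSO alone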
#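 assay system = CHO CHOP reporter cells | amount = 500 CHO-CHOP cells per well | buffer or medium = F12 with 10% FBS | incubation = 16-18 h cell attachment, then 6 h compound exposure, 37 °C | detection = luminescence read with Steady-Glo | read-out = percent activation relative to tunicamycin control | controls = tunicamycin high control, DMSO low control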
# Dynein transport: inhibitors of GR-EGFP nuclear translocation, primary screen, dynein cargo transport inhibitor project, imaging, high-content, 3617.4 mouse cells; test concentration mostly 20 µM; stimulated with dexamethasone, 1 µM; stronger effect = lower value; z-score, hits read low; 0.47% of 220,000 active;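 active = plate z-score of nuclear minus cytoplasmic receptor signal below a set negative limit, without overly bright fluorescence or cell loss, cut at about -3.5 in these data, passing the limit was not always enough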;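 also: z-score of nuclear minus cytoplasmic ring GR-EGFP intensity difference per well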
#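 medium = tetracycline-free induction medium containing charcoal-stripped FBS | probe or stimulus = dexamethasone, 1.0 µM final | timing = 48 h induction, then 1 h compound, then 30 min agonist, 37 °C | detection = automated 10x imaging of fixed Hoechst-stained cells | read-out basis = nuclear versus cytoplasmic GR-EGFP signal, averaged per well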
# Beta2AR agonist: beta2AR agonists driving receptor internalization, primary screen, cell-based, FAP fluorogen, flow cytometry; Beta-2 adrenergic receptor (Homo sapiens), P07550; Am2.2-beta2AR cells; response, % (concentration not given with the values); 0.43% of 340,000 active; AID 504454, 2011;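 active = response above a set limit, near 3 SD of response in nonfluorescent compounds, cut at about 42% in these data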
# Target sequence (P07550 whole entry, looked up): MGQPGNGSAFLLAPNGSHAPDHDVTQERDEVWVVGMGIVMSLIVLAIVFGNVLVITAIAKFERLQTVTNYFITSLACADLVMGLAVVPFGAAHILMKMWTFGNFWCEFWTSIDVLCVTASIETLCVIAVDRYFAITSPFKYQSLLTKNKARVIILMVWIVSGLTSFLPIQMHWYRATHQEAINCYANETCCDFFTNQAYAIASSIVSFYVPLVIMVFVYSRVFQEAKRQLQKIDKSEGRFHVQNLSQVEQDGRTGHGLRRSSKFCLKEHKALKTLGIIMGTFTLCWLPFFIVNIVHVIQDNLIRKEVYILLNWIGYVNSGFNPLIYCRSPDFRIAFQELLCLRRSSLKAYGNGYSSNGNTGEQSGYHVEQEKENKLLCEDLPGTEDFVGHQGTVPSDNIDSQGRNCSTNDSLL
# XBP1 UPR conf: IRE1-XBP1 UPR arm activators, confirmation, cell-based, CHO-XBP1 luciferase reporter, luminescence, single concentration; shares compounds with UPR XBP1 act; 63% of 1,000 active; activation, % at 20 µM;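 active = reporter signal at least 30% of the positive control's activation in two or more of four replicate wells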;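 also: plate controls were DMSO negative control for no effect and tunicamycin 10 µg/mL positive control for full effect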
# Numbers without * were called inactive; x = no result shown.
SMILES,p-CIP stab down,CHOP inhibitor,UPR XBP1 act,UPR CHOP act,Dynein transport,Beta2AR agonist,XBP1 UPR conf
OCC1NCC(O)C(O)C1O (stereo unspecified),x,23,x,x,x,x,x
Cc1cccc2sc(NC(=O)C3CSC4(C)CCC(=O)N34)nc12 (stereo unspecified),-40,x,31*,0,x,-7,-2
CCOC(=O)c1c(NC(=S)NCc2ccccc2)sc2c1CCN(C(=O)OCC)C2,-9,-17,7,4,0.26,1,x
Cc1cc(C)c2c(CCl)cc(=O)oc2c1,4,-29,41*,32,-1.4,44*,38*
Cc1cc(C)n(-c2nc3ccccc3nc2Nc2ccc3c(c2)OCO3)n1,-5,-11,-1,1,0.52,-3,x
C/C(=N/NC(=O)c1ccc(Cl)s1)c1ccc(NC(=O)COc2ccc(Cl)cc2)cc1,-3,62,37*,20,-0.23,13,53*
O=C(O)c1cccnc1C(=O)O,x,-15,2,0,x,5,x
CC1CCC(C(C)C)C(=O)/C1=C/c1ccc(N)cc1 (stereo unspecified),-7,17,2,5,-0.34,11,x
COc1ccccc1-c1sc2ccccc2c1C#Cc1ccc(N(C)C)cc1,x,x,1,-2,x,8,x
COc1cc(SC)ccc1C(=O)NCCOc1ccc(Cl)cc1,-10,27,-2,1,-0.094,-13,x
C[C@H]1[C@H](C)CC[C@]2(C(=O)O)CC[C@]3(C)C(=CC[C@@H]4[C@@]5(C)CC[C@H](O)C(C)(C)[C@@H]5CC[C@]43C)[C@H]12,-11,73*,39*,1,0.3,15,18
CCCCN1C(=O)C(=O)c2cc(Cl)ccc21,x,x,42*,7,x,4,38*
C/C(=N\NC(=O)c1ccccc1Cl)c1ccccn1,-2,x,7,21,x,6,x
Cc1ccc(N(CC(=O)NC2CC2)S(=O)(=O)c2ccccc2)c(C)c1,3,x,-1,-1,x,2,x
O=C(c1cccc(OC2CCN(Cc3ccc(F)cc3)CC2)c1)N1CCCC1,8,x,-3,-1,x,-7,x
COc1ccc2nc(NC(=O)c3cccc(-c4cc5ccccc5oc4=O)c3)sc2c1,-3,105*,78*,25,0.074,15,55*
CC1CCCN(c2ccc(C(=O)NCc3cccs3)cn2)C1 (stereo unspecified),-6,8,38*,5,0.95,-4,32*
NC(N)=N[C@@H](CCC(=O)O)C(=O)O,x,10,x,x,x,x,x
CCOC(=O)c1c(NC(=O)c2cc3n(n2)C(C(F)(F)F)CC(c2cccs2)N3)sc(C)c1C (stereo unspecified),-4,59,33*,33,-0.81,-1,206*
Cc1ccc(NC(=O)c2ccc(S(=O)(=O)N3CCC(C)CC3)cc2)cc1,-23,64,0,2,0.45,11,x
Cc1c(Cl)cccc1NC(=S)N1CCC(N(C)CC2CCCO2)CC1 (stereo unspecified),-1,9,0,2,-0.044,-4,x
O=C(COc1ccc(Cl)cc1Cl)NN=C1c2ccccc2-c2ccccc21,-2,85*,89*,7,-0.21,-11,96*
Cc1ccccc1NC(=O)Nc1nnc(Cc2ccc([N+](=O)[O-])cc2)s1,-12,91*,73*,5,0.44,11,3
